Reference: ChEMBL document CHEMBL1128284, “Synthesis and in vitro activity of 17 beta-(N-alkyl/arylformamido)- and 17 beta-[(N-alkyl/aryl)alkyl/arylamido]-4-methyl-4-aza-3-oxo-5 alpha-androstan-3-ones as inhibitors of human 5 alpha-reductases and antagonists of the androgen receptor” (J Med Chem, 1995)

What was measured:
[1] = target: T1, 3-oxo-5-alpha-steroid 4-dehydrogenase 2 (Homo sapiens, UniProt P31213); assay: In vitro inhibition of human steroid 5-alpha-reductase type 2 in SW-13-transfected cells; type: cell-based
T1 sequence (P31213 whole entry): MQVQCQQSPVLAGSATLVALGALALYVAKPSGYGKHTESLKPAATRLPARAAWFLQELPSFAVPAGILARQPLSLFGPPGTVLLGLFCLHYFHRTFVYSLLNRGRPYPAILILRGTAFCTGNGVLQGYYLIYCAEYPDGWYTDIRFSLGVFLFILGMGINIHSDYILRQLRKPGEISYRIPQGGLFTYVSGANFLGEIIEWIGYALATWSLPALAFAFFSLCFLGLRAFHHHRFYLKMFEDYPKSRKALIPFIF
In short: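 Homogenate of SW-13 cells transfected with human type II 5α-reductase cDNA; 5 nM [3H]androstenedione, 500 μM NADPH, 50 mM Tris HCl pH 7.5 with 20% glycerol, 1 mM EDTA; 60 min, 37 °C. Ether extraction with steroid carriers, TLC, radioactivity counted; androstanedione formed as % of control.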

[2] = target: T2, 3-oxo-5-alpha-steroid 4-dehydrogenase 1 (Homo sapiens, UniProt P18405); assay: In vitro inhibition of human steroid 5-alpha-reductase type I in Du-145 cells; type: cell-based
T2 sequence (P18405 whole entry): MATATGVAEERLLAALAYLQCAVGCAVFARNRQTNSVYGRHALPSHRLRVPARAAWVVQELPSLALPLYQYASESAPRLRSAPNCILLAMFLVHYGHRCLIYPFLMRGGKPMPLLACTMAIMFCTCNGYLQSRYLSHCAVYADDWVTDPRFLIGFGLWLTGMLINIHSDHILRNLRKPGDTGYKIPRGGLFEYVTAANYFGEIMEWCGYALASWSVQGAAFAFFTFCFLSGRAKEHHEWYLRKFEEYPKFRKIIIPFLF
In short: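 Intact DU-145 cells (passages 60–90), 100000 cells/well, adhered 24 h; compounds in ethanol diluted in DMEM/2% charcoal-adsorbed FBS with 5 nM [3H]androstenedione, 24 h at 37 °C, 5% CO2. Ether extraction, TLC, radioactivity; androstanedione, androsterone, epiandrosterone formed as % of control.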

Row | Compound | IC50 [1] | IC50 [2]
1 | CC(C)C(=O)N(c1ccccc1)[C@H]1CCC2C3CC[C@H]4N(C)C(=O)CC[C@]4(C)C3CC[C@@]21C (stereo partly specified) | 582 nM | 10.5 nM
2 | CN1C(=O)CC[C@]2(C)C3CC[C@@]4(C)C(CC[C@@H]4N(C=O)C4CC4)C3CC[C@@H]12 (stereo partly specified) | > 100 nM | –
3 | CCN(CC)C(=O)[C@H]1CC[C@H]2[C@@H]3CC[C@H]4N(C)C(=O)CC[C@]4(C)[C@H]3CC[C@]12C | 7.48 nM | 4.14 nM
4 | CC(C)C(=O)N(c1ccc([N+](=O)[O-])c(C(F)(F)F)c1)[C@H]1CCC2C3CC[C@H]4N(C)C(=O)CC[C@]4(C)C3CC[C@@]21C (stereo partly specified) | > 1000 nM | 59.8 nM
5 | CN(C=O)[C@H]1CCC2C3CC[C@H]4N(C)C(=O)CC[C@]4(C)C3CC[C@@]21C (stereo partly specified) | 1000 nM | –
6 | CN1C(=O)CC[C@]2(C)C3CC[C@@]4(C)C(CC[C@@H]4N(C=O)Cc4ccccc4)C3CC[C@@H]12 (stereo partly specified) | > 100 nM | 5.63 nM
7 | COc1ccc(N(C(=O)c2ccccc2)[C@H]2CCC3C4CC[C@H]5N(C)C(=O)CC[C@]5(C)C4CC[C@@]32C)cc1 (stereo partly specified) | > 1000 nM | 2.11 nM
8 | CC(C)(C)NC(=O)[C@H]1CC[C@H]2[C@@H]3CC[C@H]4NC(=O)C=C[C@]4(C)[C@H]3CC[C@]12C [FINASTERIDE] | 4.53 nM | 26.3 nM
9 | CN(C=O)[C@H]1CCC2C3CC[C@H]4NC(=O)C=C[C@]4(C)C3CC[C@@]21C (stereo partly specified) | > 1000 nM | 207 nM
10 | CCCCCCCN(C=O)[C@H]1CCC2C3CC[C@H]4N(C)C(=O)CC[C@]4(C)C3CC[C@@]21C (stereo partly specified) | 14 nM | 9.57 nM
11 | CC(C)N(C=O)[C@H]1CCC2C3CC[C@H]4N(C)C(=O)CC[C@]4(C)C3CC[C@@]21C (stereo partly specified) | > 100 nM | 9.53 nM
12 | CN(C=O)[C@H]1CCC2C3CC[C@H]4N(C)C(=O)C=C[C@]4(C)C3CC[C@@]21C (stereo partly specified) | > 1000 nM | 124 nM
13 | CN1C(=O)CC[C@]2(C)C3CC[C@@]4(C)C(CC[C@@H]4N(C(=O)c4ccccc4)c4ccccc4)C3CC[C@@H]12 (stereo partly specified) | 3.75 nM | 2.93 nM
14 | CCC(CC)N(C=O)[C@H]1CCC2C3CC[C@H]4N(C)C(=O)CC[C@]4(C)C3CC[C@@]21C (stereo partly specified) | > 100 nM | –
15 | CC(C)C(=O)N(c1ccc([N+](=O)[O-])cc1)[C@H]1CCC2C3CC[C@H]4N(C)C(=O)CC[C@]4(C)C3CC[C@@]21C (stereo partly specified) | > 1000 nM | 32.8 nM
16 | COc1ccc(N(C(=O)C(C)C)[C@H]2CCC3C4CC[C@H]5N(C)C(=O)CC[C@]5(C)C4CC[C@@]32C)cc1 (stereo partly specified) | > 100 nM | 5.44 nM
17 | CN(C=O)[C@H]1CCC2C3CC[C@H]4NC(=O)CC[C@]4(C)C3CC[C@@]21C (stereo partly specified) | > 1000 nM | 3700 nM
18 | CCCCCCCCN(C=O)[C@H]1CCC2C3CC[C@H]4N(C)C(=O)CC[C@]4(C)C3CC[C@@]21C (stereo partly specified) | 18.4 nM | 16.9 nM
19 | CC(C)CN(C=O)[C@H]1CCC2C3CC[C@H]4N(C)C(=O)CC[C@]4(C)C3CC[C@@]21C (stereo partly specified) | > 100 nM | 7.31 nM
20 | CN1C(=O)CC[C@]2(C)C3CC[C@@]4(C)C(CC[C@@H]4N(C=O)C4CCCCC4)C3CC[C@@H]12 (stereo partly specified) | > 100 nM | –
21 | CN1C(=O)CC[C@]2(C)C3CC[C@@]4(C)C(CC[C@@H]4N(C=O)CCC(C)(C)C)C3CC[C@@H]12 (stereo partly specified) | > 100 nM | 2.35 nM
22 | CC(C)CCN(C=O)[C@H]1CCC2C3CC[C@H]4N(C)C(=O)CC[C@]4(C)C3CC[C@@]21C (stereo partly specified) | > 100 nM | 2.19 nM
23 | CN1C(=O)CC[C@@]2(C)C1=CCC1C2CC[C@@]2(C)C1CC[C@@H]2N(C)C=O (stereo partly specified) | > 1000 nM | 1900 nM

Continued, values first:

Row | IC50 [1] | IC50 [2] | Compound
24 | > 100 nM | 3.31 nM | CCCCCN(C(=O)CCC)[C@H]1CCC2C3CC[C@H]4N(C)C(=O)CC[C@]4(C)C3CC[C@@]21C (stereo partly specified)
25 | > 100 nM | 5.08 nM | CCCN(C=O)[C@H]1CCC2C3CC[C@H]4N(C)C(=O)CC[C@]4(C)C3CC[C@@]21C (stereo partly specified)
26 | > 100 nM | 3.05 nM | CCCCN(C=O)[C@H]1CCC2C3CC[C@H]4N(C)C(=O)CC[C@]4(C)C3CC[C@@]21C (stereo partly specified)
27 | > 100 nM | 7.25 nM | CCCCCCN(C=O)[C@H]1CCC2C3CC[C@H]4N(C)C(=O)CC[C@]4(C)C3CC[C@@]21C (stereo partly specified)
28 | > 100 nM | 1.77 nM | CCCCCN(C(=O)CCCC)[C@H]1CCC2C3CC[C@H]4N(C)C(=O)CC[C@]4(C)C3CC[C@@]21C (stereo partly specified)
29 | > 100 nM | 0.91 nM | CCCCCN(C=O)[C@H]1CCC2C3CC[C@H]4N(C)C(=O)CC[C@]4(C)C3CC[C@@]21C (stereo partly specified)
30 | > 100 nM | – | CCCCN(C(C)=O)[C@H]1CCC2C3CC[C@H]4N(C)C(=O)CC[C@]4(C)C3CC[C@@]21C (stereo partly specified)
31 | 1000 nM | 2.42 nM | CCCCCN(C(=O)CCCCBr)[C@H]1CCC2C3CC[C@H]4N(C)C(=O)CC[C@]4(C)C3CC[C@@]21C (stereo partly specified)
32 | > 100 nM | 4.56 nM | CCCCCN(C(=O)CC)[C@H]1CCC2C3CC[C@H]4N(C)C(=O)CC[C@]4(C)C3CC[C@@]21C (stereo partly specified)
33 | > 100 nM | 3.22 nM | CCCCCN(C(=O)c1ccccc1)[C@H]1CCC2C3CC[C@H]4N(C)C(=O)CC[C@]4(C)C3CC[C@@]21C (stereo partly specified)
